According to ChEMBL document CHEMBL5724801, “EUbOPEN Chemogenomics Library - Multiplex” (2024):
“And” between values parts separate entries of the source, which are not always exact repeats. Equal values may be shown once.

Tested on: Fibroblast
Assay: Multiplex assay against human fibroblast
Type: toxicity, cell-based
In short: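 Live cells were stained at seeding with Hoechst33342, BioTracker Green Microtubule Cytoskeleton Dye, MitoTracker Red and Annexin V Alexa Fluor 680, then imaged on a CQ1 microscope at 37°C and 5% CO2 after compound addition. CellPathfinder machine-learning gating split cells into Hoechst high-intensity objects or normal cells. Normal cells were split into healthy, pyknosed or fragmented nuclei, and pyknosed cells into mitotic or apoptotic. Tubulin, mitochondrial-mass and membrane-permeability phenotypes are per cents of healthy-nucleus cells.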

[1] = 12 h, 1 µM, compound concentration 1 uM
[2] = 12 h, 10 µM, compound concentration 10 uM
[3] = 24 h, 1 µM, compound concentration 1 uM
[4] = 24 h, 10 µM, compound concentration 10 uM
[5] = 48 h, 1 µM, compound concentration 1 uM
[6] = 48 h, 10 µM, compound concentration 10 uM

## CC(N)C1CCC(C(=O)Nc2ccncc2)CC1 (stereo unspecified)
[1]
  Population Fragmented Nuclei (%): 12.67% and 4.31%
  Population Healthy Nuclei (%): 64.25% and 88.36%
  Population Hoechst High Intensity Objects (%): 0%
  Population Membrane Permeable-Phenotype (%): 2.82% and 2.93%
  Population Mitochondria Different-Phenotype (%): 7.75% and 8.29%
  Population Mitotic Cells (%): 94.12% and 82.35%
  Population Normal (%): 100%
  Population Tubulin-Different-Phenotype (%): 11.27% and 12.2%
  Total Cell Count: 221 and 232
[2]
  Population Apoptotic (%): 19.3% and 38.89%
  Population Fragmented Nuclei (%): 9.18% and 4.02%
  Population Healthy Nuclei (%): 63.29% and 85.63%
  Population Hoechst High Intensity Objects (%): 0%
  Population Membrane Permeable-Phenotype (%): 3.05% and 0%
  Population Mitochondria Different-Phenotype (%): 10.69% and 10.07%
  Population Mitotic Cells (%): 80.7% and 61.11%
  Population Normal (%): 100%
  Population Pyknosed Nuclei (%): 27.54% and 10.34%
  Population Tubulin-Different-Phenotype (%): 10.69% and 8.05%
  Total Cell Count: 207 and 174
[3]
  Population Apoptotic (%): 11.11% and 33.33%
  Population Fragmented Nuclei (%): 6.64% and 2.82%
  Population Healthy Nuclei (%): 78.42% and 89.92%
  Population Hoechst High Intensity Objects (%): 0%
  Population Membrane Permeable-Phenotype (%): 4.23% and 2.69%
  Population Mitochondria Different-Phenotype (%): 0.53% and 5.83%
  Population Mitotic Cells (%): 88.89% and 66.67%
  Population Normal (%): 100%
  Population Pyknosed Nuclei (%): 14.94% and 7.26%
  Population Tubulin-Different-Phenotype (%): 7.41% and 11.66%
  Total Cell Count: 241 and 248
[4]
  Population Apoptotic (%): 18.18% and 44.44%
  Population Fragmented Nuclei (%): 6.51% and 6.08%
  Population Healthy Nuclei (%): 78.14% and 88.95%
  Population Hoechst High Intensity Objects (%): 0%
  Population Membrane Permeable-Phenotype (%): 2.38% and 0%
  Population Mitochondria Different-Phenotype (%): 4.76% and 8.07%
  Population Mitotic Cells (%): 81.82% and 55.56%
  Population Normal (%): 100%
  Population Tubulin-Different-Phenotype (%): 13.69% and 11.8%
  Total Cell Count: 215 and 181
[5]
  Population Apoptotic (%): 30.77% and 83.33%
  Population Fragmented Nuclei (%): 11.15% and 6.02%
  Population Healthy Nuclei (%): 83.85% and 91.57%
  Population Hoechst High Intensity Objects (%): 0%
  Population Membrane Permeable-Phenotype (%): 0.92% and 3.07%
  Population Normal (%): 100%
  Population Pyknosed Nuclei (%): 5% and 2.41%
  Population Tubulin-Different-Phenotype (%): 3.21% and 10.09%
  Total Cell Count: 260 and 249
[6]
  Population Apoptotic (%): 50% and 33.33%
  Population Fragmented Nuclei (%): 10.31% and 6.56%
  Population Healthy Nuclei (%): 86.64% and 90.16%
  Population Hoechst High Intensity Objects (%): 0%
  Population Membrane Permeable-Phenotype (%): 0.44% and 0.61%
  Population Mitotic Cells (%): 50% and 66.67%
  Population Normal (%): 100%
  Population Pyknosed Nuclei (%): 3.05% and 3.28%
  Population Tubulin-Different-Phenotype (%): 3.08% and 11.52%
  Total Cell Count: 262 and 183

## Cn1cc(C(=O)OCC2CCN(CCNS(C)(=O)=O)CC2)c2ccccc21
[1]
  Population Apoptotic (%): 44% and 33%
  Population Fragmented Nuclei (%): 13% and 21%
  Population Healthy Nuclei (%): 71% and 46%
  Population Hoechst High Intensity Objects (%): 1% and 4%
  Population Membrane Permeable-Phenotype (%): 0% and 9%
  Population Mitochondria Different-Phenotype (%): 3% and 1%
  Population Mitotic Cells (%): 55% and 66%
  Population Normal (%): 98% and 95%
  Population Pyknosed Nuclei (%): 14% and 32%
  Population Tubulin-Different-Phenotype (%): 23% and 37%
  Total Cell Count: 202 and 164
[2]
  Population Apoptotic (%): 48% and 25%
  Population Fragmented Nuclei (%): 29% and 32%
  Population Healthy Nuclei (%): 55% and 51%
  Population Hoechst High Intensity Objects (%): 3% and 5%
  Population Membrane Permeable-Phenotype (%): 0% and 5%
  Population Mitochondria Different-Phenotype (%): 9% and 7%
  Population Mitotic Cells (%): 51% and 75%
  Population Normal (%): 96% and 94%
  Population Pyknosed Nuclei (%): 14% and 16%
  Population Tubulin-Different-Phenotype (%): 41% and 47%
  Total Cell Count: 207 and 184
[3]
  Population Apoptotic (%): 31% and 30%
  Population Fragmented Nuclei (%): 13% and 25%
  Population Healthy Nuclei (%): 74% and 47%
  Population Hoechst High Intensity Objects (%): 5% and 2%
  Population Membrane Permeable-Phenotype (%): 0% and 7%
  Population Mitochondria Different-Phenotype (%): 0% and 6%
  Population Mitotic Cells (%): 68% and 69%
  Population Normal (%): 94% and 97%
  Population Pyknosed Nuclei (%): 11% and 26%
  Population Tubulin-Different-Phenotype (%): 23% and 48%
  Total Cell Count: 201 and 168
[4]
  Population Apoptotic (%): 80% and 41%
  Population Fragmented Nuclei (%): 33% and 40%
  Population Healthy Nuclei (%): 53% and 43%
  Population Hoechst High Intensity Objects (%): 5% and 4%
  Population Membrane Permeable-Phenotype (%): 0% and 3%
  Population Mitochondria Different-Phenotype (%): 3% and 5%
  Population Mitotic Cells (%): 20% and 58%
  Population Normal (%): 94% and 95%
  Population Pyknosed Nuclei (%): 13% and 16%
  Population Tubulin-Different-Phenotype (%): 42% and 52%
  Total Cell Count: 201 and 188
[5]
  Population Apoptotic (%): 54% and 52%
  Population Fragmented Nuclei (%): 14% and 33%
  Population Healthy Nuclei (%): 72% and 54%
  Population Hoechst High Intensity Objects (%): 5% and 4%
  Population Membrane Permeable-Phenotype (%): 0% and 5%
  Population Mitochondria Different-Phenotype (%): 1% and 2%
  Population Mitotic Cells (%): 45% and 47%
  Population Normal (%): 94% and 95%
  Population Pyknosed Nuclei (%): 12%
  Population Tubulin-Different-Phenotype (%): 23% and 43%
  Total Cell Count: 197 and 177
[6]
  Population Apoptotic (%): 68% and 50%
  Population Fragmented Nuclei (%): 28% and 40%
  Population Healthy Nuclei (%): 58% and 46%
  Population Hoechst High Intensity Objects (%): 9% and 6%
  Population Membrane Permeable-Phenotype (%): 0% and 2%
  Population Mitochondria Different-Phenotype (%): 9% and 8%
  Population Mitotic Cells (%): 32% and 50%
  Population Normal (%): 90% and 93%
  Population Pyknosed Nuclei (%): 13% and 12%
  Population Tubulin-Different-Phenotype (%): 49% and 60%
  Total Cell Count: 199 and 190
